The record followed here is ChEMBL document CHEMBL1833799, “Glionitrin B, a cancer invasion inhibitory diketopiperazine produced by microbial coculture” (2011).

The source made the active and inactive calls. The rule behind the calls is not given here.

The test system of assay [1] is DU-145. In words: Cytotoxicity against human DU145 cells at 0.25 to 8 uM after 24 hrs by cell counting kit analysis. It is filed as functional, cell-based. In a few lines:
(§1)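 DU145 cells cultured at 37 °C in humidified 5% CO2 with serum and penicillin/streptomycin. Cells treated with a range of compound concentrations for 24 h, then viability read with Cell Counting Kit-8 per the manufacturer. Viability expressed relative to an untreated group. Paclitaxel (0.1 μM) served as positive control.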
A general note: Tetrazolium dyes change colour on reduction, which living cells bring about.

For assay [2], the system named is DU-145. Briefly: Antiinvasive activity against human DU145 cells at 0.2 uM after 24 hrs by cell invasion assay. It is filed as functional, cell-based. Summed up: (§2)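 DU145 prostate cancer cells grown at 37 °C, humidified 5% CO2, in medium with serum, 100 units/mL penicillin and 100 μg/mL streptomycin. Cells exposed to compound for 24 h, then in vitro invasiveness measured with a commercial cell invasion assay kit per the maker's protocol. Inhibition expressed relative to an untreated group.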

The subject of assay [3] is DU-145. In words: Cytotoxicity against human DU145 cells at 2.5 to 80 uM after 24 hrs by cell counting kit analysis. Type of assay: functional, cell-based. In a few lines: as §1
For assay [4], the system named is DU-145. Briefly: Cytotoxicity against human DU145 cells at 0.1 uM after 24 hrs by cell counting kit analysis. It is filed as functional. In a few lines: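 DU145 cells were cultured in serum-supplemented medium with penicillin/streptomycin at 37 °C in 5% CO2. They were exposed to a range of compound concentrations for 24 h. Viability was read with the CCK-8 kit per the manufacturer's instructions and expressed as a percentage of an untreated group. Paclitaxel at 0.1 μM served as the positive control.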

Assay [5] deals with DU-145. In words: Antiinvasive activity against human DU145 cells at 15 to 60 uM after 24 hrs by cell invasion assay. Type of assay: functional, cell-based. In a few lines: as §2
Assay [6] has as its system DU-145. In words: Inhibition of human DU145 cells invasion at 60 uM after 24 hrs by cell invasion assay. Type of assay: functional. To be noted: DU-145, 24 h. In a few lines: as §2
Assay [7] has as its system DU-145. Briefly: Decrease in MMP2 mRNA level in human DU145 cell by RT-PCR analysis. It is filed as functional, cell-based. In a few lines: (§3)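 DU145 cells were exposed to compounds for 18 h. Total RNA was isolated by spin column and reverse-transcribed to cDNA. PCR used 100 ng cDNA aliquots: 94 °C for 5 min, then 32 cycles of 94 °C for 30 s, 58 °C for 30 s and 72 °C for 1 min. Products were assessed for MMP-2 and MMP-9 transcript levels.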

Assay [8] concerns DU-145. In words: Decrease in MMP9 mRNA level in human DU145 cell by RT-PCR analysis. Type of assay: functional, cell-based. Summed up: as §3
For assay [9], the system named is DU-145. In words: Antiinvasive activity against human DU145 cells after 24 hrs by cell invasion assay. It is filed as functional, cell-based. In a few lines:
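DU145 cells grown with serum, 100 units/mL penicillin and 100 μg/mL streptomycin at 37 °C in humidified 5% CO2. Cells were exposed to test compounds at the indicated concentrations for 24 h. In vitro invasiveness was then measured with a commercial cell invasion kit per the manufacturer's protocol and expressed as inhibition relative to an untreated group.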

Regarding `CN1C(=O)[C@@]23Cc4ccc([N+](=O)[O-])cc4N2C(=O)[C@@]1(CO)SS3`, the result in the assay on DU-145 [1] and in the assay on DU-145 [3] was Active. Further, the outcome with DU-145 [2] was inactive.
Regarding `CC(=O)O[C@H]1C(=O)[C@@]2(C)[C@H]([C@H](OC(=O)c3ccccc3)[C@]3(O)C[C@H](OC(=O)[C@H](O)[C@@H](NC(=O)c4ccccc4)c4ccccc4)C(C)=C1C3(C)C)[C@]1(OC(C)=O)CO[C@@H]1C[C@@H]2O` [PACLITAXEL], in the assay with DU-145 [4], the Activity came out at 18.9%.
For `CN1C(=O)[C@]23CC4=CC=C[C@H](O)[C@H]4N2C(=O)[C@@]1(CO)SS3`, the outcome in the assay with DU-145 [1] and with DU-145 [3] was Active. Also, the outcome in the assay on DU-145 [2] was inactive.
In general, inhibition refers to the percentage by which the read-out fell short of the control. Lower therefore signals little suppression. With `CS[C@]1(CO)C(=O)N2[C@H]3C(=CC=C[C@@H]3O)C[C@@]2(SC)C(=O)N1C` [BIS(DETHIO)BIS(METHYLTHIO)GLIOTOXIN], the result in the assay with DU-145 [5] and with DU-145 [3] was inactive. Moreover, in the assay with DU-145 [6], testing at 60 µM gave an inhibition of 22%.
With `CS[C@@]1(CO)C(=O)N2c3cc([N+](=O)[O-])ccc3C[C@]2(SC)C(=O)N1C` [GLIONITRIN B], the Activity result in the assay on DU-145 [7], with DU-145 [8] and in the assay with DU-145 [9] was “Dose-dependent effect” throughout. This compound also yielded an inhibition at 60 µM with DU-145 [6] of 46%. In addition, the outcome with DU-145 [3] was inactive.
